Test results from ChEMBL document CHEMBL2396536, “Curcuminoids block TGF-β signaling in human breast cancer cells and limit osteolysis in a murine model of breast cancer bone metastasis” (J Nat Prod, 2013).
Active and inactive are the calls of the source. The rule behind the calls is not given here.

What was measured:
Mus musculus [1] = assay: Effect on orthotopic tumor mass in human MDA-MB-231 cells xenografted athymic nude mouse mammary fat pad at 25 to 50 mg/kg, ip administered every other day for 3 weeks
Mus musculus [2] = assay: Toxicity in human MDA-MB-231 cells xenografted athymic nude mouse left cardiac ventricle assessed as effect on hematocrit at 25 mg/kg, ip administered every other day for 3 weeks (reference value: 30.2 +/- 1.5%); assay type: organism-based, Heart; parameters: dose 25 mg/kg, route intraperitoneal; details: in vivo, 504 h
MDA-MB-231 [3] = assay: Inhibition of osteolytic bone metastases in human MDA-MB-231 cells xenografted in athymic nude mouse left cardiac ventricle assessed as effect on tumor burden at 25 to 50 mg/kg, ip administered every other day for 3 weeks by histological analysis; assay type: functional, organism-based; details: Heart left ventricle
Method in brief: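 Intracardiac MDA-MB-231 model in female nude mice, dosed ip every other day for 21 days, n = 11/group. Hindlimbs harvested day 21, formalin-fixed and EDTA-decalcified. Tumor area measured blinded on mid-sagittal 5 μm H&E sections of tibiae and femora at 10x magnification.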

Mus musculus [4] = assay: Toxicity in human MDA-MB-231 cells xenografted athymic nude mouse left cardiac ventricle assessed as effect on alanine aminotransferase at 50 mg/kg, ip administered every other day for 3 weeks (reference value: 7.04 +/- 2.2 U/L); assay type: organism-based, Heart; parameters: dose 50 mg/kg, route intraperitoneal; details: in vivo, 504 h
Mus musculus [5] = assay: Toxicity in human MDA-MB-231 cells xenografted athymic nude mouse left cardiac ventricle assessed as effect on platelets at 25 mg/kg, ip administered every other day for 3 weeks (reference value: 513 +/- 54 K/uL); assay type: organism-based, Heart; parameters: dose 25 mg/kg, route intraperitoneal; details: in vivo, 504 h
Mus musculus [6] = assay: Toxicity in human MDA-MB-231 cells xenografted athymic nude mouse left cardiac ventricle assessed as effect on alanine aminotransferase at 25 mg/kg, ip administered every other day for 3 weeks (reference value: 7.04 +/- 2.2 U/L); assay type: organism-based, Heart; parameters: dose 25 mg/kg, route intraperitoneal; details: in vivo, 504 h
MDA-MB-231 [7] = assay: Inhibition of osteolytic bone metastases in human MDA-MB-231 cells xenografted in athymic nude mouse left cardiac ventricle assessed as reduction in lytic bone lesion area at 25 to 50 mg/kg, ip administered every other day for 3 weeks measured on day 21 relative to control; assay type: functional, Heart left ventricle; details: dose mg/kg 25-50; route intraperitoneal
Method in brief: (§1)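 Four-week female athymic nude mice inoculated with 1 × 10^5 MDA-MB-231 cells in 0.1 mL PBS into the left cardiac ventricle. Dosed ip at 25 or 50 mg/kg or vehicle every other day from day 1 for 21 days, n = 11/group. Lytic lesion area quantified on radiographs on days 12, 16 and 21. Two-way ANOVA with Bonferroni.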

MDA-MB-231 [8] = assay: Inhibition of osteolytic bone metastases in human MDA-MB-231 cells xenografted in athymic nude mouse left cardiac ventricle assessed as reduction of bone-tumor interface at 25 mg/kg, ip administered every other day for 3 weeks; assay type: functional; details: MDA-MB-231, Heart left ventricle, 504 h, route intraperitoneal
Method in brief: (§2)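 Intracardiac MDA-MB-231 model in nude mice, dosed ip every other day for 21 days. Mid-sagittal tibia and femur sections TRAP-stained. TRAP+ multinucleated (>3 nuclei) cells counted at 40x along the tumor-bone interface. Expressed as osteoclasts per mm of interface.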

MDA-MB-231 [9] = assay: Inhibition of TGF-beta-induced Ets-1 expression in human MDA-MB-231 cells treated 12 hrs before TGF-beta challenge measured after 1 hr by Western blotting
Mus musculus [10] = assay: Toxicity in human MDA-MB-231 cells xenografted athymic nude mouse left cardiac ventricle assessed as effect on hematocrit at 50 mg/kg, ip administered every other day for 3 weeks (reference value: 30.2 +/- 1.5%); assay type: organism-based, Heart; parameters: dose 50 mg/kg, route intraperitoneal; details: in vivo, 504 h
Mus musculus [11] = assay: Toxicity in human MDA-MB-231 cells xenografted athymic nude mouse left cardiac ventricle assessed as effect on liver weight at 25 mg/kg, ip administered every other day for 3 weeks (reference value: 1 +/- 0.10 gram); assay type: organism-based, Heart; parameters: dose 25 mg/kg, route intraperitoneal; details: in vivo, 504 h
[12] = biological target: Mothers against decapentaplegic homolog 2 (Homo sapiens) (UniProt Q15796); assay: Inhibition of TGF-beta-induced Smad2 phosphorylation in human MDA-MB-231 cells treated 12 hrs before TGF-beta challenge measured after 1 hr by Western blotting; assay type: cell-based
Method in brief: (§3)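 Subconfluent MDA-MB-231 pre-treated 12 h with compound (80 μM), then TGF-β (5 ng/mL) for 1 h. RIPA whole-cell lysates (18 μg) run on SDS-PAGE and transferred to PVDF. Probed with rabbit anti-phospho-Smad2, phospho-Smad3, phospho-p38 or Ets-1 (1:1000, overnight, 4 °C). β-actin used as loading control. Chemiluminescent detection; three independent experiments.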

[13] = biological target: MAP kinase p38 (Homo sapiens) (UniProt O15264+Q15759+Q16539+P53778); assay: Inhibition of TGF-beta-induced p38 phosphorylation in human MDA-MB-231 cells treated 12 hrs before TGF-beta challenge measured after 1 hr by Western blotting; assay type: cell-based
Method in brief: as §3

MDA-MB-231 [14] = assay: Inhibition of TGF-beta-induced PTHrP secretion in human MDA-MB-231 cells treated 4 hrs before TGF-beta challenge measured after 24 hrs by radioimmunoassay; assay type: functional, cell-based; details: for minimal effective concentration: read-out: MEC
Method in brief: (§4)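 MDA-MB-231 plated at 5 × 10^4 cells/cm2 and held overnight in DMEM with 10% FBS. Pre-treated 4 h with compound (0.1–100 μM in methods; 0.1–300 μM in legend) in 2% FBS, then recombinant human TGF-β1 (5 ng/mL) or medium alone for 24 h. PTHrP measured in conditioned media by radioimmunoassay, n = 4 wells/group. IC50 from four-parameter logistic fit.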

Mus musculus [15] = assay: Toxicity in human MDA-MB-231 cells xenografted athymic nude mouse left cardiac ventricle assessed as effect on spleen weight at 25 mg/kg, ip administered every other day for 3 weeks (reference value: 0.134 +/- 0.02 gram); assay type: organism-based; parameters: dose 25 mg/kg, route intraperitoneal; details: in vivo, 504 h
MDA-MB-231 [16] = assay: Inhibition of osteolytic bone metastases in human MDA-MB-231 cells xenografted in athymic nude mouse left cardiac ventricle assessed as improvement in body weight at 25 to 50 mg/kg, ip administered every other day for 3 weeks measured on day 16 relative to vehicle-treated control; assay type: functional, organism-based; details: Heart left ventricle
Mus musculus [17] = assay: Toxicity in human MDA-MB-231 cells xenografted athymic nude mouse left cardiac ventricle assessed as effect on liver weight at 50 mg/kg, ip administered every other day for 3 weeks (reference value: 1 +/- 0.10 gram); assay type: organism-based, Heart; parameters: dose 50 mg/kg, route intraperitoneal; details: in vivo, 504 h
MDA-MB-231 [18] = assay: Inhibition of osteolytic bone metastases in human MDA-MB-231 cells xenografted in athymic nude mouse left cardiac ventricle assessed as reduction in lytic bone lesion area at 25 to 50 mg/kg, ip administered every other day for 3 weeks measured on day 16 relative to control; assay type: functional, Heart left ventricle; details: dose mg/kg 25-50; route intraperitoneal
Method in brief: as §1

[19] = biological target: Mothers against decapentaplegic homolog 3 (Homo sapiens) (UniProt P84022); assay: Inhibition of TGF-beta-induced Smad3 phosphorylation in human MDA-MB-231 cells treated 12 hrs before TGF-beta challenge measured after 1 hr by Western blotting; assay type: cell-based
Method in brief: as §3

Mus musculus [20] = assay: Toxicity in human MDA-MB-231 cells xenografted athymic nude mouse left cardiac ventricle assessed as effect on white blood cells at 25 mg/kg, ip administered every other day for 3 weeks (reference value: 5.84 +/- 1.3 K/uL); details: in vivo, 504 h
MDA-MB-231 [21] = assay: Inhibition of osteolytic bone metastases in human MDA-MB-231 cells xenografted in athymic nude mouse left cardiac ventricle assessed as reduction of bone-tumor interface at 50 mg/kg, ip administered every other day for 3 weeks; assay type: functional; details: MDA-MB-231, Heart left ventricle, 504 h, route intraperitoneal
Method in brief: as §2

Mus musculus [22] = assay: Toxicity in human MDA-MB-231 cells xenografted athymic nude mouse left cardiac ventricle assessed as effect on bone-forming osteoblast cell at 25 to 50 mg/kg, ip administered every other day for 3 weeks; assay type: organism-based, Heart; parameters: dose 25-50 mg/kg, route intraperitoneal; details: in vivo, 504 h
Mus musculus [23] = assay: Toxicity in human MDA-MB-231 cells xenografted athymic nude mouse left cardiac ventricle assessed as effect on white blood cells at 50 mg/kg, ip administered every other day for 3 weeks (reference value: 5.84 +/- 1.3 K/uL); details: in vivo, 504 h
MDA-MB-231 [24] = assay: Cytotoxicity against human MDA-MB-231 cells assessed as cell viability by MTT assay; assay type: cell-based
Method in brief: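 MDA-MB-231 plated at 5 × 10^4 cells/cm2 and held overnight in DMEM with 10% FBS at 37°C and 5% CO2. Pre-incubated 4 h with compound in 2% FBS DMEM, then medium refreshed with TGF-β1 (5 ng/mL) for 24 h. Cell number read by MTT reduction.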

MDA-MB-231 [25] = assay: Inhibition of osteolytic bone metastases in human MDA-MB-231 cells xenografted in athymic nude mouse left cardiac ventricle assessed as reduction of bone lysis at 25 to 50 mg/kg, ip administered every other day for 3 weeks measured on day 21; assay type: functional, Heart left ventricle; details: dose mg/kg 25-50; route intraperitoneal
Method in brief: as §1

Mus musculus [26] = assay: Toxicity in human MDA-MB-231 cells xenografted athymic nude mouse left cardiac ventricle assessed as effect on spleen weight at 50 mg/kg, ip administered every other day for 3 weeks (reference value: 0.134 +/- 0.02 gram); assay type: organism-based; parameters: dose 50 mg/kg, route intraperitoneal; details: in vivo, 504 h
MDA-MB-231 [27] = assay: Inhibition of TGF-beta-induced PTHrP secretion in human MDA-MB-231 cells at 100 uM treated 4 hrs before TGF-beta challenge measured after 24 hrs by radioimmunoassay; assay type: functional, cell-based
Method in brief: as §4

Mus musculus [28] = assay: Toxicity in human MDA-MB-231 cells xenografted athymic nude mouse left cardiac ventricle assessed as effect on platelets at 50 mg/kg, ip administered every other day for 3 weeks (reference value: 513 +/- 54 K/uL); assay type: organism-based, Heart; parameters: dose 50 mg/kg, route intraperitoneal; details: in vivo, 504 h
MDA-MB-231 [29] = assay: Inhibition of osteolytic bone metastases in human MDA-MB-231 cells xenografted in athymic nude mouse left cardiac ventricle assessed as improvement in host survival at 25 to 50 mg/kg, ip administered every other day for 3 weeks measured on day 16 relative to vehicle-treated control; assay type: functional, organism-based; details: Heart left ventricle
Method in brief: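 Intracardiac MDA-MB-231 nude mice (n = 11/group) dosed ip every other day for 3 weeks. Survival shown by Kaplan–Meier and analyzed by logrank test with post-hoc logrank test for trend.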

Mothers against decapentaplegic homolog 3 (Homo sapiens), sequence (P84022 2-425 limits assumed): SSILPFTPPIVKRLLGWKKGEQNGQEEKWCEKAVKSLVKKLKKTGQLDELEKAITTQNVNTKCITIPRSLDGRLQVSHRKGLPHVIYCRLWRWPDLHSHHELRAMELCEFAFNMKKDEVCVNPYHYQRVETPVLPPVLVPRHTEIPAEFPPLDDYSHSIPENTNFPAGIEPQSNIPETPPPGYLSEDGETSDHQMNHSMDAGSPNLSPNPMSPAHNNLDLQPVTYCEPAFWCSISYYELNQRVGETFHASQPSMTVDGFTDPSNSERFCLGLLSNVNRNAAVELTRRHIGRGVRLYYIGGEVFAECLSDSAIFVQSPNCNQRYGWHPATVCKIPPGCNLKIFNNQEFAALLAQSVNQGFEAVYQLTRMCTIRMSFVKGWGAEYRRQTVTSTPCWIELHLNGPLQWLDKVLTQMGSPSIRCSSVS
Mothers against decapentaplegic homolog 2 (Homo sapiens), sequence (Q15796 whole entry): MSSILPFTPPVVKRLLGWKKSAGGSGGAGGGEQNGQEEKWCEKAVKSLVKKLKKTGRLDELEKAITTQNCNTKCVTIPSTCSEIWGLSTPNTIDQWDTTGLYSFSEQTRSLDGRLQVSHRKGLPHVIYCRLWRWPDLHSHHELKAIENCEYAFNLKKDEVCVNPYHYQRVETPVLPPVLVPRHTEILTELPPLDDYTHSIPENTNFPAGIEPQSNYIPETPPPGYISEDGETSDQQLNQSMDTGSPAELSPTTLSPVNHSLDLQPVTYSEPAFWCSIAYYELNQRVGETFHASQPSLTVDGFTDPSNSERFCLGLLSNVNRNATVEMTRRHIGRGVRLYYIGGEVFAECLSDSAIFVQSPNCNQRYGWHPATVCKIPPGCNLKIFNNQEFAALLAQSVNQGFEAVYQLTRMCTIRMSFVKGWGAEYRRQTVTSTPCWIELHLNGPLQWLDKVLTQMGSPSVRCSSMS

| Compound | Activity (Mus musculus [1]) | Activity (Mus musculus [2]) | inhibition (MDA-MB-231 [3]) | Activity (Mus musculus [4]) | Activity (Mus musculus [5]) | Activity (Mus musculus [6]) | inhibition (INH) (MDA-MB-231 [7]) | inhibition in vivo at 25 mg/kg (MDA-MB-231 [8]) | inhibition (MDA-MB-231 [9]) | Activity (Mus musculus [10]) | Activity (Mus musculus [11]) | inhibition [12] | inhibition [13] | IC50 (MDA-MB-231 [14]) | inhibition (MDA-MB-231 [14]) | minimal effective concentration (MDA-MB-231 [14]) | Activity (Mus musculus [15]) | Activity (MDA-MB-231 [16]) | Activity (Mus musculus [17]) | inhibition (INH) (MDA-MB-231 [18]) | further results |
| --- | --- | --- | --- | --- | --- | --- | --- | --- | --- | --- | --- | --- | --- | --- | --- | --- | --- | --- | --- | --- | --- |
| COc1cc(/C=C/C(=O)CC(=O)/C=C/c2ccc(O)c(OC)c2)ccc1O [CURCUMIN] | inactive | 30.6% | inactive | 5.02 U/L | 485 K/uL | 7.13 U/L | 57% | 53% | Active | 31.1% | 0.987 g | Active | inactive | 24 µM | Dose-dependent effect | 13 µM | 0.129 g | Active | 1.1 g | 51% | inhibition [19]: Active; Activity (Mus musculus [20]): 4.69 K/uL; inhibition in vivo at 50 mg/kg (MDA-MB-231 [21]): 48%; Activity (Mus musculus [22]): Non-toxic; Activity (Mus musculus [23]): 6.83 K/uL; MTC (MDA-MB-231 [24]): 82 µM; inhibition (INH) (MDA-MB-231 [25]): >50%; Activity (Mus musculus [26]): 0.139 g; inhibition (MDA-MB-231 [27]): Active; Activity (Mus musculus [28]): 589 K/uL; Activity (MDA-MB-231 [29]): Active |
| COc1cc(/C=C/C(O)=C/C(=O)/C=C/c2ccc(O)cc2)ccc1O [DEMETHOXYCURCUMIN] | inactive | 30.6% | inactive | 5.02 U/L | 485 K/uL | 7.13 U/L | 57% | 53% | Active | 31.1% | 0.987 g | Active | inactive | 24 µM | Dose-dependent effect | 13 µM | 0.129 g | Active | 1.1 g | 51% | inhibition [19]: Active; Activity (Mus musculus [20]): 4.69 K/uL; inhibition in vivo at 50 mg/kg (MDA-MB-231 [21]): 48%; Activity (Mus musculus [22]): Non-toxic; Activity (Mus musculus [23]): 6.83 K/uL; MTC (MDA-MB-231 [24]): 82 µM; inhibition (INH) (MDA-MB-231 [25]): >50%; Activity (Mus musculus [26]): 0.139 g; inhibition (MDA-MB-231 [27]): Active; Activity (Mus musculus [28]): 589 K/uL; Activity (MDA-MB-231 [29]): Active |
